Activity calls are given as the source filed them. The calls are words filed in the database; no cut-off is given here.
Legend:
Assay type in all cases: functional, cell-based
[1] = Activation of human BM2a.3 cells co-cultured with CD1d-expressing U937 cells assessed as IFN-gamma release after 16 hrs by ELISA; details: U-937
Method in brief: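 Human iNKT clone BM2a.3 (2.5×10^4) co-cultured with 2.5×10^4 U937 cells and a range of lipid concentrations; cytokines in culture supernatants measured by ELISA after 16 h.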

[2] = test system: RAW; test: Activation of mouse DN32 cells in co-cultured with CD1d-transfected RAW cells assessed as IL-2 release after 16 hrs by ELISA
Method in brief: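 Mouse iNKT hybridoma DN32 (5×10^4) co-cultured with 5×10^4 RAW cells, CD1d-transfected or untransfected, across a range of lipid concentrations; supernatant cytokines measured by ELISA at 16 h.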

[3] = test system: DN32; test: Activation of mouse DN32 cells in co-cultured with plate bound antigen presenting cell free CD1d-FC fusion protein assessed as IL-2 release after 16 hrs by ELISA
Method in brief: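 Plate-bound murine recombinant CD1d-Fc fusion protein loaded with lipid for 16 h, then washed; 5×10^4 iNKT hybridoma cells added per well, with no APC. Cytokines in culture supernatants measured by ELISA.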

[4] = test system: RAW; test: Activation of mouse DN32 cells co-cultured with CD1d-transfected RAW cells assessed as IL-2 release at 100 ng/ml pulsed for 3 hrs and then fixed measured after 16 hrs by ELISA
Method in brief: (§1)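 CD1d-transfected RAW cells were handled in one of two orders. In one, they were pulsed with 100 ng/ml lipid for 3 h, washed, then fixed with glutaraldehyde. In the other, they were fixed first, then pulsed for 3 h. 10^5 APC were co-cultured with 10^5 iNKT hybridoma cells for 16 h, and supernatant cytokines were measured by ELISA.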

[5] = test system: RAW; test: Activation of mouse DN32 cells co-cultured with CD1d-transfected RAW cells assessed as IL-2 release at 100 ng/ml fixed and then pulsed for 3 hrs measured after 16 hrs by ELISA; method in brief: as §1

For `CCCCCCCCCCCCCCCCCCCCCCCCCC(=O)N[C@@H](CO[C@H]1O[C@H](CO)[C@H](O)[C@H](O)[C@H]1O[C@H]1O[C@H](CO)[C@H](O)[C@H](O)[C@H]1O)[C@H](O)[C@H](O)CCCCCCCCCCCCCC`, the Activity [1] was “Active”, the Activity [2] was “Active” and the Activity [3] was “inactive”. For the same compound, the Activity [4] was “Active” and the Activity [5] was “inactive”.
With `CCCCCCCCCCCCCCCCCCCCCCCCCC(=O)N[C@@H](CO[C@H]1O[C@H](CO)[C@H](O)[C@H](O)[C@H]1O)[C@H](O)[C@H](O)CCCCCCCCCCCCCC` the Activity [1] was “Active”, the Activity [2] was “Active” and the Activity [3] was “Active”. For the same compound, the Activity [4] was “Active” and the Activity [5] was “Active”.

— ChEMBL document CHEMBL1153633, “Synthesis and biological activity of alpha-galactosyl ceramide KRN7000 and galactosyl (alpha1-->2) galactosyl ceramide” (Bioorg Med Chem Lett, 2009)
